TRPC4 block: inhibitors of mouse TRPC4 channel, primary screen, Fluo4 calcium, HEK293 TRPC4beta/mu-opioid cells; Short transient receptor potential channel 4 (Mus musculus), Q9QUQ5; DAMGO-evoked Fluo4 calcium flux; hits give low values; B-score at 10 µM; actives 0.39% (n = 300,000); AID 2247, 2010;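 active = B-score over 3 SD under the library average, no early fluorescence shift, positive overall ratio signal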
Target sequence (Q9QUQ5 whole entry, looked up): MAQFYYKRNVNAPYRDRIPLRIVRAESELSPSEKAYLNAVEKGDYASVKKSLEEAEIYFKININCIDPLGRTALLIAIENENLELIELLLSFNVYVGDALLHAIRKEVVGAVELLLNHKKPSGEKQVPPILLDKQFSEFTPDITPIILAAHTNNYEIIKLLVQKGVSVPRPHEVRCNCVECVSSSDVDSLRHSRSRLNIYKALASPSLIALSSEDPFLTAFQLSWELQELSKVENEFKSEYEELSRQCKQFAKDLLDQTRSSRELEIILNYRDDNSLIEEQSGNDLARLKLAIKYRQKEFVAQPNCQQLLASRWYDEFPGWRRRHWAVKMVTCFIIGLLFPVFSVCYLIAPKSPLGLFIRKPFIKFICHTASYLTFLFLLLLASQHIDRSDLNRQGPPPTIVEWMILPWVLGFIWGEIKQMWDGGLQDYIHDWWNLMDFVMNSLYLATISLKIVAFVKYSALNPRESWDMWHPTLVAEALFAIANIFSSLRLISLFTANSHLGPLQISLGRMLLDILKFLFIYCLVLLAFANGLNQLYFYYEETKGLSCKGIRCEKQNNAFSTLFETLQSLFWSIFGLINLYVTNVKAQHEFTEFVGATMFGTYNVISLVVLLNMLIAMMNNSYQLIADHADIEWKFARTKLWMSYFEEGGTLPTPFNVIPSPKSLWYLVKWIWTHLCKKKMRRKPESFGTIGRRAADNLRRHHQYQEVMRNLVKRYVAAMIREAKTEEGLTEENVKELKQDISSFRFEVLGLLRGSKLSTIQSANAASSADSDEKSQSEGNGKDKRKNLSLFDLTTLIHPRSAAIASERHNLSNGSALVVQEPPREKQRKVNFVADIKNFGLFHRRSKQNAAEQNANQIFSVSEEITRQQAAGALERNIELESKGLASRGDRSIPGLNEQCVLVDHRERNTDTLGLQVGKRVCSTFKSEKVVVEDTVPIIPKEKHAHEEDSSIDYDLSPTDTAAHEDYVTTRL
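Assay system: HEK293 cells with stable TRPC4beta plus mu-opioid receptor expression. Dosing: single dose. Measured by: Fluo4 Ca2+ flux fluorescence. Also added: DAMGO in two steps, submaximal then maximal. Read-out: B score from integrated Fluo4 fluorescence ratio.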
TRPC4 act: activators of mouse TRPC4 channel, primary screen, Fluo4 calcium, HEK293 TRPC4beta/mu-opioid cells; actives 0.49% (n = 310,000); Short transient receptor potential channel 4 (Mus musculus), Q9QUQ5; Fluo4 calcium fluorescence; hits give high values; B-score at 10 µM;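 active = B-score above 5 SD of library B-scores, and initial fluorescence ratio not above library mean plus 5 SD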;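 also: positive B-score marks a calcium rise read as TRPC4 activation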
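system = HEK293 cells stably co-expressing mouse TRPC4beta and mu-opioid receptor | schedule = Fluo4 dye loading 45 min at room temperature, 110 s recording | measure = B-scored integrated calcium fluorescence ratio | signal = Fluo4 calcium-sensitive dye fluorescence, kinetic, 1 Hz baseline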
TRPC6 activator: mouse TRPC6 channel activators, primary screen, cell-based, HEK293, membrane potential dye. Short transient receptor potential channel 6 (Mus musculus), Q61143. HEK293-TRPC6 membrane potential dye fluorescence; hits give high values. B-score at 10 µM. actives 0.13% (n = 310,000);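 active = B-score of the integrated fluorescence ratio above library mean plus 3 SD, and starting fluorescence ratio within library mean plus 5 SD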;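 also: higher score means more depolarization so channel activation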
TRPC6 inh: mouse TRPC6 channel inhibitors, primary screen, cell-based, HEK293, membrane potential dye; Short transient receptor potential channel 6 (Mus musculus), Q61143; B-score at 10 µM; AID 2553, 2010; ACh-evoked depolarization; hits give low values; actives 1.1% (n = 310,000);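 active = B-score under library mean minus 3 SD, initial fluorescence not abnormally high, positive integrated signal ratio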;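 also: B-score derived from integrated fluorescence ratio over the kinetic read; more negative B-score means stronger inhibition of depolarization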
TRPC4 PAM: positive allosteric modulators of TRPC4, primary screen, cell-based, mouse TRPC4beta, HEK293 mu-opioid, Fluo-4 calcium; Short transient receptor potential channel 4 (Mus musculus), Q9QUQ5; DAMGO EC20, Fluo-4 Ca2+ flux; hits give high values; B-score at 10 µM; actives 0.42% (n = 310,000); AID 2227, 2009;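 active = B-score of calcium response area above 5 SD of library B-scores, with initial fluorescence ratio within 5 SD of library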;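 also: B-score of integrated fluorescence ratio over time as area under calcium response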
CR mimetic SO: reduction of superoxide in aged yeast, primary screen, HTS; superoxide response (% of plate mean), % at 10 µM; AID 2690, 2010; actives 0.18% (n = 330,000); S. cerevisiae aged cells, superoxide DHE fluorescence; hits give low values;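 active = superoxide response under a set limit, about three screen SD below normal, cut at about 65% in these data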;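 also: yeast aged for seven days with compound at 30 °C before DHE staining; 100% = average MFI of all compound-treated wells on the plate with controls excluded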
TRPC4 sel inh 2: second check of whether TRPC6 inhibitors also affect mouse TRPC4 | AID 2776 | shares compounds with TRPC6 inh | actives 42% (n = 920) | inhibition, % at 10 µM | HEK293 TRPC4/MOR, membrane potential dye fluorescence; channel activated by saturating DAMGO dose;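 active = compounds whose fluorescence signal differed from control wells by over 3 SD, either direction, in both duplicate plates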
TRPC4 spec: mouse TRPC4 modulation by TRPC6 hits, confirmation, selectivity assay for TRPC6 inhibitor project, cell-based, HEK293 TRPC4/mu-opioid, membrane potential dye | shares compounds with TRPC6 inh | membrane potential fluorescence | activity change, negative = inhibition, % at 10 µM | actives 61% (n = 920) | AID 2777, 2010;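 active = rise or fall in signal beyond 3 SD of buffer-only wells in both replicate plates, either sign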;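 also: integrated kinetic ratio of fluorescence range over baseline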
HEK293 MPD ctr 2-1: nonspecific membrane potential effects, parental HEK293, confirmation, counter-screen for TRPC6 inhibitor project, cell-based, second counter screen. shares compounds with TRPC6 inh. parental HEK293 membrane potential dye fluorescence; maximal acetylcholine challenge after compound addition. signal change vs control, % at 10 µM. actives 31% (n = 920);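 active = membrane potential signal moving either way by over 3 SD of the maximum-effect control, in both duplicate plates, meaning non-specific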
HEK293 MPD ctr-1: membrane potential modulation in parental HEK293, confirmation, counter-screen for TRPC6 inhibitor project, cell-based; membrane potential signal change, % at 10 µM; parental HEK293 membrane potential dye fluorescence; AID 2780, 2010; actives 60% (n = 920); shares compounds with TRPC6 inh;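 active = membrane potential signal shifting up or down by more than 3 SD of buffer-only wells, on both duplicate plates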
HEK293 MPD ctr-2: parental HEK293 membrane potential modulation, confirmation, counter-screen for TRPC6 modulator project, cell-based; shares compounds with TRPC6 inh; membrane potential dye fluorescence; membrane potential signal change, % at 10 µM; actives 51% (n = 2,400); AID 488924, 2010;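 active = membrane potential signal moves up or down beyond 5 SD from buffer-only wells, on both duplicate plates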
HEK293 MPD ctr 2-2: second check of TRPC6 modulator effects in parental HEK293 cells. shares compounds with TRPC6 inh. membrane potential dye fluorescence; after compound, maximal acetylcholine stimulation. inhibition, % at 10 µM. actives 14% (n = 2,400). AID 488926;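 active = membrane potential signal drops by more than 5 SD from the mean control signal, in both duplicate plates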;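 also: plate controls were acetylcholine ECmax control wells for no effect and buffer only wells for full effect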
TRPC4/MOR mod: TRPC4 modulation by TRPC6 hit compounds, confirmation, selectivity assay for TRPC6 modulator project, cell-based, HEK293 TRPC4/mu-opioid, membrane potential dye, mouse; membrane potential fluorescence; shares compounds with TRPC6 inh; actives 69% (n = 2,400); percent change from control (negative = decrease, positive = increase), % at 10 µM;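 active = membrane potential signal moved up or down beyond 5 SD of buffer control wells, in both duplicate plates, actives on both sides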;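 also: plate controls were assay buffer wells for no effect and DAMGO maximal-effect wells for full effect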
TRPC4/MOR inh 2: second check of whether TRPC6 modulators also affect mouse TRPC4 | inhibition, % at 10 µM | HEK293 TRPC4/mu-opioid, membrane potential dye fluorescence; stimulated with maximal-effect DAMGO | shares compounds with TRPC6 inh | actives 55% (n = 2,400);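 active = drop in membrane potential signal beyond 5 SD of the control wells in both duplicate plates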;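 also: TRPC4 counter screen for TRPC6 hits run under conditions tuned for TRPC6 not TRPC4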
TRPC6 block conf: mouse TRPC6 channel inhibitors, confirmation, HEK293 cells, membrane potential dye, duplicate | actives 43% (n = 3,300) | shares compounds with TRPC6 inh | AID 488960, 2010 | ACh-evoked depolarization | inhibition, % at 10 µM;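 active = fluorescence ratio falls more than 5 SD below the full-stimulation control mean, in both duplicate runs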;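 also: integrated fluorescence ratio of peak minus minimum over baseline after agonist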
TRPC6 act confirm: mouse TRPC6 channel activators, confirmation, HEK293 cells, membrane potential dye, duplicate. shares compounds with TRPC6 inh. HEK293-TRPC6 membrane potential dye fluorescence, FDSS. activation, % at 10 µM. actives 11% (n = 2,800). AID 488961, 2010;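 active = ratio signal rise beyond 5 SD above unstimulated control wells' mean, seen in both duplicate runs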;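 also: plate controls were buffer EC0 wells for no effect and acetylcholine ECmax response for full effect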
* hit, by the source's call; i = inactive; nt = not tested or not shown. This is a sample that favours compounds with a hit; in the whole collection about 2.3% have one here.

SMILES	TRPC4 block	TRPC4 act	TRPC6 activator	TRPC6 inh	TRPC4 PAM	CR mimetic SO	HEK293 MPD ctr-2	HEK293 MPD ctr 2-2	TRPC4/MOR mod	TRPC4/MOR inh 2	TRPC6 block conf	TRPC6 act confirm	others
CCn1c(=S)sc2c(=O)n(CC(=O)Nc3ccccc3C(F)(F)F)c(C)nc21	i	i	i	i	i	97	nt	nt	nt	nt	nt	nt
CCN(CC)CCNC(=O)COc1ccc(OC)cc1	i	i	i	i	i	109	nt	nt	nt	nt	nt	nt
COCOc1cc(O)c2c(=O)c(OCOC)c(-c3ccc(OCOC)c(OCOC)c3)oc2c1	i	i	i	i	i	105	nt	nt	nt	nt	nt	nt
OCCNCc1ccc(OCc2ccc(Cl)cc2Cl)cc1	i	i	i	-6.7*	i	98	nt	nt	nt	nt	i	nt	TRPC4 sel inh 2=68%*;TRPC4 spec=8.3%*;HEK293 MPD ctr 2-1=283%*;HEK293 MPD ctr-1=11%*
CC(C)(C)OC(=O)NC(CNCc1ccccc1)Cc1ccccc1 (stereo not given)	i	i	i	-5.3*	i	109	136%*	i	24%*	34%*	i	nt
Cc1cc(C(=O)NC2CCCN(Cc3ccc(Cl)cc3)C2)c(C)o1 (stereo not given)	i	i	i	i	i	99	nt	nt	nt	nt	nt	nt
COc1cc(N/C(N)=N/c2nc(C)cc(C)n2)c(OC)cc1Cl	i	i	i	-8.2*	i	91	nt	nt	nt	nt	90%*	i	TRPC4 sel inh 2=i;TRPC4 spec=-11%*;HEK293 MPD ctr 2-1=i;HEK293 MPD ctr-1=-170%*
c1cc2c3c(cccc3c1)C(N1CCOCC1)=N2	i	i	i	-6.8*	i	99	-198%*	i	-129%*	84%*	52%*	i
CN(C)CCOC(=O)C1(c2ccccc2)CCCC1	i	i	i	-9.6*	i	94	nt	nt	nt	nt	i	nt	TRPC4 sel inh 2=i;TRPC4 spec=2.4%*;HEK293 MPD ctr 2-1=19%*;HEK293 MPD ctr-1=5.8%*
c1ccc2oc(C3=NNC(=NC4CC4)SC3)cc2c1	i	i	i	-8.4*	i	104	nt	nt	nt	nt	i	i	TRPC4 sel inh 2=i;TRPC4 spec=i;HEK293 MPD ctr 2-1=i;HEK293 MPD ctr-1=i
Cc1ccc(C2CC(=O)c3cnc(N4CCc5ccccc5C4)nc3C2)cc1 (stereo not given)	i	i	i	i	i	93	nt	nt	nt	nt	nt	nt
CCCN1CCC(=NNc2ccc(S(=O)(=O)N(CC)CC)cc2[N+](=O)[O-])CC1	i	i	i	-5.9*	i	89	i	i	-11%*	51%*	46%*	i
CCCCCCCCCCn1ccc(=N)cc1	i	i	i	-9.1*	i	110	nt	nt	nt	nt	56%*	i	TRPC4 sel inh 2=i;TRPC4 spec=i;HEK293 MPD ctr 2-1=i;HEK293 MPD ctr-1=i
O=C(COC(=O)c1cc(S(=O)(=O)N2CCOCC2)ccc1F)NCc1ccco1	i	i	i	-6.2*	i	108	i	i	i	i	i	i
Clc1ccc(-[n+]2c(-c3cccc(Br)c3)[nH]c3nc4ccccc4nc32)cc1	i	i	i	-5.1*	i	110	i	i	i	38%*	i	i
COc1cnc(-c2ccccc2)nc1OC	i	i	i	i	i	106	nt	nt	nt	nt	nt	nt
CCN(CC)CC#CC(O)(c1ccccc1)c1ccccc1	i	i	i	-14*	i	110	nt	nt	nt	nt	80%*	i	TRPC4 sel inh 2=i;TRPC4 spec=1.8%*;HEK293 MPD ctr 2-1=-31%*;HEK293 MPD ctr-1=5.0%*
CC(C)(CNCc1ccccc1)NS(=O)(=O)c1ccc(Cl)cc1	nt	nt	nt	nt	nt	96	nt	nt	nt	nt	nt	nt
CCCc1nc(NCCO)c(C#N)c2c1CCCC2	i	i	i	i	i	96	nt	nt	nt	nt	nt	nt
CCCCOC(=O)c1ccc(NC(=O)c2ccoc2C)cc1	i	i	i	i	i	103	nt	nt	nt	nt	nt	nt
O=c1c(Oc2ccccc2)coc2cc(O)cc(O)c12	i	i	i	i	i	79	nt	nt	nt	nt	nt	nt
